Ends that are not written are not given here. * marks the point of attachment. FITC = O=C1OC2(c3ccc(O)cc3Oc3cc(O)ccc32)c2ccc(NC(=S)*)cc21; Ahx = NCCCCCC(=O)O
Legend:
[1] = system: IP3R1; details: ref [3]; cited from earlier work
[2] = target: T1, HS-Bok (Mus musculus, UniProt O35425); test: Fluorescence polarization; format: binding; details: FP, PBS pH 7.4 / 0.1% BSA
T1 sequence (O35425 1-213): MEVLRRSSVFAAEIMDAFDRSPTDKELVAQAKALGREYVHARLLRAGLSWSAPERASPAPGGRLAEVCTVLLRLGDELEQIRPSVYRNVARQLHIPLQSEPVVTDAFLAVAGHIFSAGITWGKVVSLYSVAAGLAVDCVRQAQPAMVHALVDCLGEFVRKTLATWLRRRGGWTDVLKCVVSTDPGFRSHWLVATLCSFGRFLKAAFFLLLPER

[3] = target: FITC-IP3R1^1898-1940 (mouse) (UniProt P11881); test: fluorescence polarisation
[4] = target: FITC-IP3R1^1898-1929 (mouse) (UniProt P11881); test: fluorescence polarisation
[5] = target: FITC-IP3R1^1904-1940 (mouse) (UniProt P11881); test: fluorescence polarisation
[6] = system: HEK-3KO cells; test: Cellular fractionation into cytosol and crude membrane, immunoblot; format: cell-based; details: for localization on co-expression of IP3R1-HA^WT and 3F-Bok^WT: IP3R1-HA^WT and 3F-Bok^WT co-expressed; for localization, expressed alone: cytosol / membrane fractions
Procedure, shortened: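 HEK-3KO cells are PEI-transfected (1-2 μg cDNA) with tagged mouse constructs, harvested in ice-cold homogenization buffer and sonicated. They are then spun at 20,000xg for 60 min at 4°C. The supernatant gives the cytosol fraction, and the pellet, resuspended in buffer, gives crude membranes. Fractions go through SDS-PAGE and ECL immunoblot, with transaldolase as the cytosol marker and Hrd1 as the membrane marker.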

[7] = system: 3F-Bok^WT; test: Anti-HA IP of IP3R1-HA constructs and co-IP of 3F-Bok^WT from HEK-3KO cells; format: cell-based, mouse; details: IP3R1-HA and 3F-Bok co-transfected, immunoblot
Procedure, shortened: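 Cotransfection uses full-length C-terminally HA-tagged mouse IP3R1 and N-terminally 3xFlag-tagged mouse Bok, with 1-2 μg cDNA and PEI, in HEK-3KO cells seeded at 6-8x10^5/well and transfected ~24 h later. Rabbit anti-HA precipitates from lysates. Blots of precipitates and inputs are probed with mouse anti-HA and anti-Bok, with p97 as input loading control. Detection is by ECL after SDS-PAGE and nitrocellulose transfer.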

[8] = system: 3F-Bok^ΔTM; test: Anti-HA IP and co-IP of TM domain-lacking constructs from HEK-3KO cells; format: cell-based, mouse; details: immunoblot
Procedure, shortened: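 HEK-3KO cells (6-8x10^5/well) are transfected ~24 h after seeding with 1-2 μg cDNA using PEI. Constructs are mouse IP3R1 with a C-terminal HA tag, truncated to aa 1-2264, and mouse Bok with an N-terminal 3xFlag tag, truncated to aa 1-187. Lysates are immunoprecipitated with rabbit anti-HA. Samples are heated (37°C 30 min or boiled 5 min), run on SDS-PAGE, blotted to nitrocellulose and detected by ECL. p97 is the input loading control.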

[9] = system: HS-HA; test: FP of FITC-conjugated peptide with negative control HS-HA; format: binding; details: PBS pH 7.4 / 0.1% BSA, FITC-IP3R1^1898-1940
[10] = system: HS-IP3R1; format: binding, mouse; details: PBS / 0.1% BSA, 16h at 4°C, anti-IP3R1^1884-1903 IP, immunoblot
Procedure, shortened: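 His-SUMO-tagged mouse Bok and IP3R1 fragments, plus an HA-tag control, are expressed in E. coli BL21-CodonPlus(DE3)-RIPL. Cells are grown at 37°C to OD600 ~0.6, then induced with 1 mM IPTG for ~18 h at 16°C. Protein is purified on Ni-NTA in pH 7.4 phosphate buffer and eluted with 400 mM imidazole. Mixtures are immunoprecipitated with rabbit anti-IP3R1 (aa 1884-1903) and probed by immunoblot.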

In the case of “Bcl-2: Bcl-2 family protein reported to interact with IP3Rs”, the “strength of interaction with IP3R1 relative to Bok” value [1] is given as “much less strongly than Bok”.

For “Bcl-xL: Bcl-2 family protein reported to interact with IP3Rs”, the “strength of interaction with IP3R1 relative to Bok” value [1] is listed as “much less strongly than Bok”.

With “FITC-IP3R1^1907-1921: shorter peptide which encompasses just the ANCHOR2 "peak" shown in Figure 1C (ITEEVRDQLLEASAA; also: FITC-conjugated, position not given here)” the “binding to HS-Bok (in words)” value [2] was “does not bind to HS-Bok at all”.

“HS-Bok (from UniProt O35425 1-213) (natural protein)” gave a Kd [3] of 64 nM, a Kd [4] of 265 nM and a Kd [5] of 398 nM.

With “IP3R1-HA^WT: mouse IP3R1 tagged at the C-terminus with an HA epitope” the “localization on co-expression of IP3R1-HA^WT and 3F-Bok^WT” value [6] was “the same localization is maintained”, the “localization, expressed alone” value [6] was “localize completely to membranes” and the “co-IP of 3F-Bok^WT” value [7] was “allowed for efficient co-IP of 3F-Bok^WT”.

With “IP3R1-HA^Δ1909-1941: IP3R1-HA construct with the largest deletion” the “co-IP of 3F-Bok^WT” value [7] was “did not co-IP 3F-Bok^WT”.

With “IP3R1-HA^Δ1916-1917: IP3R1-HA deletion mutant, Bok binding-deficient” the “co-IP of 3F-Bok^WT” value [7] was “failed to co-IP 3F-Bok^WT”.

With “IP3R1-HA^Δ1917: IP3R1-HA deletion mutant” the “co-IP of 3F-Bok^WT” value [7] was “failed to co-IP 3F-Bok^WT”.

In the case of “IP3R1-HA^Δ1920-1921: IP3R1-HA deletion mutant”, the “co-IP of 3F-Bok^WT” value [7] is reported as “failed to co-IP 3F-Bok^WT”.

For “IP3R1-HA^ΔTM, Δ1916-1917: lacks TM domains and the ability to bind Bok”, the “localization upon co-transfection of 3F-Bok^WT” value [6] was “an effect not seen”.

In the case of “IP3R1-HA^ΔTM: contains amino acids 1-2264 of IP3R1”, the “localization upon co-transfection of 3F-Bok^WT” value [6] is reported as “becomes more membrane-associated”, the “localization, expressed alone” value [6] is reported as “predominantly cytosolic” and the “co-IP of cytosolic 3F-Bok^ΔTM and IP3R1-HA^ΔTM” value [8] is reported as “strongly co-IP”.

With “{FITC-Ahx}-KKAKEPTTQITEEVRDQLLEASAATRKAFTTFRREADPDDHYQ (N-terminus assumed) [FITC-IP3R1^1898-1940]” the “binding to HS-HA (in words)” value [9] was “but not negative control HS-HA” and the “binding to HS-Bok (in words)” value [2] was “bound with high affinity”.

B1: HS-Bok: bacterially expressed, His-sumo (HS) tagged mouse Bok (protein, UniProt O35425 1-213, looked up)
Bcl-2-related ovarian killer …: MEVLRRSSVFAAEIMDAFDRSPTDKELVAQAKALGREYVHARLLRAGLSWSAPERASPAPGGRLAEVCTVLLRLGDELEQIRPSVYRNVARQLHIPLQSEPVVTDAFLAVAGHIFSAGITWGKVVSLYSVAAGLAVDCVRQAQPAMVHALVDCLGEFVRKTLATWLRRRGGWTDVLKCVVSTDPGFRSHWLVATLCSFGRFLKAAFFLLLPER
modifications: His-SUMO tag
For B1, the “co-IP with HS-IP3R1” value [10] was “strong co-IP”.

B2: 3F-Bok^WT: Bok from mouse tagged at the N-terminus with a 3xFlag epitope (protein)
chain: MEVLRRSSVFAAEIMDAFDRSPTDKELVAQAKALGREYVHARLLRAGLSWSAPERASPAPGGRLAEVCTVLLRLGDELEQIRPSVYRNVARQLHIPLQSEPVVTDAFLAVAGHIFSAGITWGKVVSLYSVAAGLAVDCVRQAQPAMVHALVDCLGEFVRKTLATWLRRRGGWTDVLKCVVSTDPGFRSHWLVATLCSFGRFLKAAFFLLLPER
modifications: left off: 3xFlag, N-terminal, kept
In the case of B2, the “localization on co-expression of IP3R1-HA^WT and 3F-Bok^WT” value [6] is reported as “the same localization is maintained, with an increase in Bok expression level” and the “localization, expressed alone” value [6] is reported as “localize completely to membranes”.

B3: 3F-Bok^ΔTM: contains amino acids 1-187 of Bok (protein)
chain: MEVLRRSSVFAAEIMDAFDRSPTDKELVAQAKALGREYVHARLLRAGLSWSAPERASPAPGGRLAEVCTVLLRLGDELEQIRPSVYRNVARQLHIPLQSEPVVTDAFLAVAGHIFSAGITWGKVVSLYSVAAGLAVDCVRQAQPAMVHALVDCLGEFVRKTLATWLRRRGGWTDVLKCVVSTDPGFR
modifications: left off: 3xFlag, N-terminal, kept
In the case of B3, the “localization, expressed alone” value [6] is reported as “predominantly cytosolic”.

From publication PMC8052301 (Biochemical and biophysical research communications, 2021)
